Experimental data from ChEMBL document CHEMBL1122845, “Inhibitors of blood platelet aggregation. Effects of some 1,2-benzisothiazol-3-ones on platelet responsiveness to adenosine diphosphate and collagen” (J Med Chem, 1985).
Values joined by “and” are separate entries in the source; they are usually repeats but may differ in a detail not shown here. Equal values may be shown once. Where a name gives a salt, the structure may show the parent alone.

Key:
Cavia porcellus [1] = test: Ex vivo inhibition of ADP induced guinea pig platelet aggregation following 0.08 mmol/kg administration.; format: functional
Outline: (§1)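 Fasted male rats (~200 g) or guinea pigs (~300 g), n=5-10, dosed orally (5 mL/kg) in 1% methylcellulose; methylcellulose alone as control. Killed with CO2 after 2 h. Vena cava blood citrated (102 mM rat, 129 mM guinea pig); PRP adjusted to 800000/µL (rat) or 500000/µL (guinea pig). EC25 for first-phase ADP aggregation (max 8 µM) interpolated from two 2-fold-spaced ADP levels. Dose ratio = treated/control mean EC25; Student's t-test. Some groups tested as pooled PRP.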

Cavia porcellus [2] = test: Ex vivo inhibition of collagen induced guinea pig platelet aggregation following 0.08 mmol/kg administration.; format: functional
Outline: (§2)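 Male rats (~200 g) or guinea pigs (~300 g), overnight fasted, n=5-10, received compound orally in 1% methylcellulose (5 mL/kg); vehicle-only controls. After 2 h, CO2 kill and vena cava blood into citrate (102 mM rat, 129 mM guinea pig). PRP set to 800000/µL (rat) or 500000/µL (guinea pig). Collagen EC50 (response of 50 mm; max 50 µg/mL) interpolated from a log plot. Dose ratio = treated/control mean EC50; t-test. Pooled PRP sometimes used.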

Cavia porcellus [3] = test: The compound was tested ex vivo at a dose of 0.04 mmol/kg for collagen induced platelet aggregation in guinea pig; format: functional; outline: as §2
Cavia porcellus [4] = test: The compound was tested ex vivo at a dose of 0.04 mmol/kg for ADP induced platelet aggregation in guinea pig; format: functional; outline: as §1
Cavia porcellus [5] = test: The compound was tested ex vivo at a dose of 0.15 mmol/kg for collagen induced platelet aggregation in guinea pig; format: functional; outline: as §2
Cavia porcellus [6] = test: The compound was tested ex vivo at a dose of 0.15 mmol/kg for ADP induced platelet aggregation in guinea pig; format: functional; outline: as §1
Rattus norvegicus [7] = test: The compound was tested ex vivo at a dose of 0.3 mmol/kg for collagen induced platelet aggregation in rat; format: functional; outline: as §2
Rattus norvegicus [8] = test: The compound was tested ex vivo at a dose of 0.15 mmol/kg for collagen induced platelet aggregation in rat; format: functional; outline: as §2
Rattus norvegicus [9] = test: The compound was tested ex vivo at a dose of 0.15 mmol/kg for ADP induced platelet aggregation in rat; format: functional; outline: as §1
Rattus norvegicus [10] = test: The compound was tested ex vivo at a dose of 0.15 mmol/kg for ADP induced platelet aggregation in rat
Rattus norvegicus [11] = test: The compound was tested at a dose of 0.15 mmol/kg ex vivo for collagen induced platelet aggregation in rat; format: functional; outline: as §2
Cavia porcellus [12] = test: The compound was tested ex vivo at a dose of 0.08 mmol/kg for ADP induced platelet aggregation in guinea pig; format: functional; outline: as §1
Cavia porcellus [13] = test: The compound was tested ex vivo at a dose of 0.08 mmol/kg for collagen induced platelet aggregation in guinea pig; format: functional; outline: as §2
Rattus norvegicus [14] = test: The compound was tested ex vivo at a dose of 0.08 mmol/kg for ADP induced platelet aggregation in rat; format: functional; outline: as §1
Rattus norvegicus [15] = test: The compound was tested ex vivo at a dose of 0.08 mmol/kg for collagen induced platelet aggregation in rat; format: functional; outline: as §2
Cavia porcellus [16] = test: The compound was tested at a dose of 0.08 mmol/kg ex vivo for collagen induced platelet aggregation in guinea pig; format: functional; outline: as §2
Cavia porcellus [17] = species on record: Cavia porcellus; test: The compound was tested ex vivo for ADP induced platelet aggregation in guinea pig; format: functional; outline: as §1
Cavia porcellus [18] = species on record: Cavia porcellus; test: The compound was tested ex vivo for collagen induced platelet aggregation in guinea pig; format: functional; outline: as §2
Homo sapiens [19] = species on record: Homo sapiens; test: In vitro inhibitory activity against human platelet aggregation in the presence of collagen; format: functional, organism-based
Homo sapiens [20] = species on record: Homo sapiens; test: In vitro inhibitory activity against human platelet aggregation in the presence of Adenosine diphosphate; format: functional
Outline: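 Human citrated PRP, platelet count adjusted to 350000/µL with autologous platelet-poor plasma. 90 µL PRP preincubated 3 min at 37 °C with compound or saline (DMF vehicle where needed), stirred at 1100 rpm. ADP chosen per preparation to give a clear first-phase response (typically 1 µM). Photometric read-out: maximum rise in light transmission within 1 min. IC50 determined.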

Rattus norvegicus [21] = species on record: Rattus norvegicus; test: The compound was tested ex vivo for collagen induced platelet aggregation in rat; format: functional; outline: as §2
Rattus norvegicus [22] = species on record: Rattus norvegicus; test: The compound was tested ex vivo for ADP induced platelet aggregation in rat; format: functional; outline: as §1
Homo sapiens [23] = test: The compound was tested ex vivo at a dose of 0.1 mmol/kg for ADP induced platelet aggregation in rat

O=c1c2ccccc2sn1CCCN1CCCC1
Activity (Cavia porcellus [1]): 2 | Activity (Cavia porcellus [2]): 6.2

CCN(CC)CCn1sc2cc(C)cc(C)c2c1=O
Dose ratio (treated/control collagen EC50) (Cavia porcellus [3]): >17 | Activity (Cavia porcellus [4]): 2.2

COc1cc2sn(CCCc3ccccn3)c(=O)c2cc1OC
collagen EC50 dose ratio (treated/control) (Cavia porcellus [5]): >27 | Activity (Cavia porcellus [6]): 2.4

O=c1c2ccccc2sn1CCO
Activity (Rattus norvegicus [7]): 1.3

O=c1c2ccccc2sn1CCCN1CC2CCC(CC2)C1
Activity (Cavia porcellus [1]): 1.2 | Activity (Cavia porcellus [2]): 1.8

O=c1c2ccccc2sn1-c1ccccn1
Activity (Rattus norvegicus [7]): 0.9

O=c1c2ccccc2sn1-c1ccccc1
Activity (Rattus norvegicus [8]): 1.1 | Activity (Rattus norvegicus [9]): 0.9

O=c1c2ccccc2sn1CCCCN1CC2CCC(CC2)C1
Activity (Cavia porcellus [1]): 1.6 | Activity (Cavia porcellus [2]): 4.1

COc1cc2sn(CCCN3CC4CCC(CC4)C3)c(=O)c2cc1OC
Activity (Cavia porcellus [1]): 0.9 | Activity (Cavia porcellus [2]): 1.6

O=c1c2ccccc2sn1CCCCCN1CCCCC1
Activity (Cavia porcellus [1]): 1.3 | Activity (Cavia porcellus [2]): 1.1

Cc1cc2sn(CCN3CC4CCC(CC4)C3)c(=O)c2cc1C
Activity (Rattus norvegicus [10]): 1 | Activity (Rattus norvegicus [11]): 1 | Activity (Cavia porcellus [5]): 0.7 | Activity (Rattus norvegicus [9]): 1.3

Cc1cc(C)c2c(=O)n(CCN3CCCC3)sc2c1
Activity (Cavia porcellus [12]): > 32 | Activity (Cavia porcellus [1]): >32 | Activity (Cavia porcellus [13]): > 23 | Activity (Cavia porcellus [2]): >23

O=c1c2ccccc2sn1CCN1CCCCC1
Activity (Rattus norvegicus [14]): 1.7 | Activity (Cavia porcellus [1]): 1.4 | Activity (Rattus norvegicus [15]): 4 | Activity (Cavia porcellus [2]): 5

Cc1cc(C)c2c(=O)n(CCCCN3CC4CCC(CC4)C3)sc2c1
Dose ratio (treated/control collagen EC50) (Cavia porcellus [3]): 1.1 | Activity (Cavia porcellus [4]): 0.8

O=c1c2ccccc2sn1CCCCN1CCOCC1
Activity (Cavia porcellus [1]): 1.1 | Activity (Cavia porcellus [2]): 2.4

O=c1c2ccccc2sn1CCCN1CCOCC1
Activity (Cavia porcellus [1]): 1.3 | Activity (Cavia porcellus [2]): 2.5

COc1cc2sn(CCCCN3CCCCC3)c(=O)c2cc1OC
Activity (Cavia porcellus [1]): 1.1 | Activity (Cavia porcellus [2]): 1.6

COc1cc2sn(CCCN3CCCCC3)c(=O)c2cc1OC
Activity (Cavia porcellus [16]): 2.5 | Activity (Cavia porcellus [1]): 1.1

O=c1c2ccccc2sn1CCN1CCOCC1
Activity (Rattus norvegicus [8]): 1 | Activity (Rattus norvegicus [9]): 1

Cc1cc(C)c2c(=O)n(CCc3ccccn3)sc2c1
Dose ratio (treated/control collagen EC50) (Cavia porcellus [3]): 1.6 | Activity (Cavia porcellus [4]): 1

COc1cc2sn(CCCCCCN3CC4CCC(CC4)C3)c(=O)c2cc1OC
Activity (Cavia porcellus [17]): 1.1 | collagen EC50 dose ratio (treated/control) (Cavia porcellus [18]): 2

COc1cc2sn(CCCCCN3CC4CCC(CC4)C3)c(=O)c2cc1OC
Activity (Cavia porcellus [17]): 1.7 | collagen EC50 dose ratio (treated/control) (Cavia porcellus [18]): 4.1

Cc1cc2sn(CCN3CCCC3)c(=O)c2cc1C
Activity (Rattus norvegicus [8]): 2.7 | Activity (Cavia porcellus [5]): > 10 | Activity (Cavia porcellus [6]): 1.9 | Activity (Rattus norvegicus [9]): 1.4

COc1cc2sn(CCN3CCCCC3)c(=O)c2cc1OC
Activity (Rattus norvegicus [8]): 2.2 | collagen EC50 dose ratio (treated/control) (Cavia porcellus [5]): 7.3 | Activity (Cavia porcellus [6]): 1.9 | Activity (Rattus norvegicus [9]): 1.1

O=c1c2cc(Cl)c(Cl)cc2sn1CCN1CC2CCC(CC2)C1
Activity (Rattus norvegicus [7]): 1

CC(=O)Oc1ccccc1C(=O)O [ASPIRIN]
Activity (Cavia porcellus [17]): 1 | IC50 (Homo sapiens [19]): 68 µM | IC50 (Homo sapiens [20]): > 1000 µM | Activity (Rattus norvegicus [21]): 1.5 and 1.8 | Activity (Rattus norvegicus [22]): 1.1 and 1

Clc1ccccc1CN1CCc2sccc2C1 [TICLOPIDINE HYDROCHLORIDE]
IC50 (Homo sapiens [23]): 2000 µM | IC50 (Homo sapiens [19]): 1060 µM
